Published values gathered from unrelated publications.
Compare with care: the assays were run in different laboratories.
Cell line: PC-3
Effect on: cell growth or viability

Cc1c(Cc2ccccc2)c(=O)oc2c(C)c(OCC(=O)NN=Cc3ccc(Cl)cc3)ccc12 — viability (MTT; 1000 µg/mL): 2.23%
COc1cc2ncnc(Nc3ccc4c(c3)/C(=C/c3ccccc3)C(=O)N4C)c2cc1OC — IC50 (MTT): 37.9 µM
O=C(NO)c1ccc(CNc2nc3cccc(-c4ccc5c(c4)OCO5)n3n2)cc1 — GI50 (SRB): 0.63 µM
Nc1n[nH]c2nc(-c3cccc(O)c3)cc(-c3cc4cc(Cl)ccc4nc3N3CCOCC3)c12 — IC50 (MTT; 72 h): 0.166 µM
Cc1nc2ccc(CN(C)c3ccc(C(=O)N[C@@H](CCC(=O)O)C(=O)O)s3)cc2c(=O)[nH]1 — IC50 (MTT; 48 h): 3.09 µM
CCCOc1nc(-c2cccc(O)c2)cc(-c2cc3cc(Cl)ccc3nc2N2CCOCC2)c1C#N — IC50 (MTT; 72 h): 0.542 µM
C=CCOc1ccc2c(C)c(CC)c(=O)oc2c1C — viability (MTT; 125 µg/mL): 95.8%
Cc1nc(Nc2ccc3c(c2)C(C)(C)C(=O)N3)c2ccccc2n1 — IC50 (MTT): 34.3 µM
COc1ccc(-c2cc(-c3ccc(Br)cc3)c3c(=O)n(C)c(=O)n(C)c3n2)cc1 — IC50 (MTT; 48 h): 8.58 µM
Cc1c(Cc2ccccc2)c(=O)oc2c(C)c(OCC(=O)NN=Cc3ccc([N+](=O)[O-])cc3)ccc12 — viability (MTT; 500 µg/mL): 5.03%
C=CC(=O)c1cccnc1Nc1cccc(C(F)(F)F)c1 — GI50 (SRB; 48 h): 11.4 µM
Cc1nc(NC(=O)N2CCC[C@H]2C(N)=O)sc1-c1ccnc(C(C)(C)C(F)(F)F)c1 — IC50 (MTT): 47.7 µM
CCc1c(C)c2ccc(OCC(=O)NNC(=S)Nc3ccccc3)c(C)c2oc1=O — viability (MTT; 500 µg/mL): 2.61%
COc1ccc(-c2cc(-c3ccc(Cl)cc3)c3c(=O)n(C)c(=O)n(C)c3n2)cc1 — IC50 (MTT; 48 h): 13.5 µM
Cc1c(Cc2ccccc2)c(=O)oc2c(C)c(OCC(=O)NN=Cc3ccccc3)ccc12 — viability (MTT; 250 µg/mL): 14.1%
COc1ccc(-c2cc(-c3cc(OC)ccc3OC)c3c(=O)n(C)c(=O)n(C)c3n2)cc1 — IC50 (MTT; 48 h): 24.6 µM
COc1cc2ncnc(N(C)c3ccc4c(c3)/C(=C/c3ccccc3)C(=O)N4C)c2cc1OC (mixture of isomers) — IC50 (MTT): 39.2 µM
CCc1c(C)c2ccc(OCc3nnc(S)n3N)c(C)c2oc1=O — viability (MTT; 500 µg/mL): 3.08%
O=C(O)c1cccnc1Nc1cccc(C(F)(F)F)c1 — GI50 (SRB; 48 h): > 30 µM
Cc1nc(Nc2ccc3c(c2)C(C)(C)C(=O)N3C)c2ccccc2n1 — IC50 (MTT): 26.3 µM
COc1ccc(-c2cc(-c3ccc(Cl)cc3)c3c(=O)[nH]c(=O)[nH]c3n2)cc1 — IC50 (MTT; 48 h): 5.24 µM
CC(=NNC(=O)COc1ccc2c(C)c(Cc3ccccc3)c(=O)oc2c1C)c1ccc(Br)cc1 — viability (MTT; 250 µg/mL): 3.08%
COc1ccc(-c2cc(-c3c(OC)cccc3OC)c3c(=O)n(C)c(=O)n(C)c3n2)cc1 — IC50 (MTT; 48 h): 18.6 µM
C=CC(=O)c1cccnc1Nc1cc(C(F)(F)F)ccc1OCc1ccccc1 — GI50 (SRB; 48 h): 19 µM
COc1cc2ncnc(Nc3ccc4c(c3)/C(=C/c3cccc(Cl)c3)C(=O)N4C)c2cc1OC — IC50 (MTT): 22.2 µM
COc1ccc(-c2cc(-c3ccccc3Cl)c3c(=O)n(C)c(=O)n(C)c3n2)cc1 — IC50 (MTT; 48 h): 6.79 µM
